Measurements published in ChEMBL document CHEMBL1177711, “Novel quinolizidinyl derivatives as antiarrhythmic agents: 2. Further investigation” (J Med Chem, 2010).

Legend:
[1] = Negative inotropic activity against potassium-induced contraction in guinea pig left atrium assessed as decrease in developed tension; type: functional, tissue-based; details: Cavia porcellus, Cardiac atrium
[2] = Antiarrhythmic activity in sinusoidal alternating current-induced guinea pig left atrium assessed as increase in current strength at which extra beats occur at 50 uM measured every 30 mins; type: functional, Cavia porcellus, Cardiac atrium
Summary of the method: (§1)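 Isolated guinea pig left atria, electrically driven at 1 Hz, were exposed to sinusoidal alternating current to induce arrhythmia. The read-out was the rise in the ac-arrhythmia threshold over concentrations up to 100 μM.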

[3] = Negative chronotropic activity against potassium-induced contraction in guinea pig left atrium assessed as decrease atrial rate at 50 uM relative to control; type: functional, Cavia porcellus, Cardiac atrium; parameters: scale not given: the % may be the effect or the level left
Aorta = test: Vasorelaxant activity in potassium depolarized guinea pig aortic strip assessed as inhibition of calcium-induced contraction at 100 uM; type: functional; details: Cavia porcellus
[4] = Negative chronotropic activity against potassium-induced contraction in guinea pig left atrium assessed as decrease atrial rate at 0.5 uM relative to control; type: functional, Cavia porcellus, Cardiac atrium; parameters: scale not given: the % may be the effect or the level left
[5] = Cardioprotective effect in Langendorff perfused guinea pig spontaneously beating […] assessed as atrioventicular conduction time at 0.01 uM (RVb = 50 to 55 +/- 1 to 4 ms); type: functional; details: Cavia porcellus
Summary of the method: (§2)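 Whole guinea pig hearts were Langendorff-perfused and their ECG recorded at graded concentrations. Intervals read were PR (atrioventricular conduction time), QT (ventricular action potential duration) and QRS (intraventricular conduction time).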

Heart [6] = test: Cardioprotective effect in Langendorff perfused guinea pig spontaneously beating […] assessed as heart rat at 10 uM (RVb = 175 to 190 +/- 5 to 11 bpm); type: functional, Cavia porcellus
[7] = Negative chronotropic activity against potassium-induced contraction in guinea pig left atrium assessed as decrease atrial rate; type: functional, tissue-based; details: Cavia porcellus, Cardiac atrium
Heart [8] = test: Cardioprotective effect in Langendorff perfused guinea pig spontaneously beating […] assessed as heart rat at 0.01 uM (RVb = 175 to 190 +/- 5 to 11 bpm); type: functional, Cavia porcellus
[9] = Cardioprotective effect in Langendorff perfused guinea pig spontaneously beating […] assessed as intraventicular conduction time at 1 uM (RVb = 19 to 24 +/- 1 to 2 ms); type: functional; details: Cavia porcellus; summary of the method: as §2
Heart [10] = test: Cardioprotective effect in Langendorff perfused guinea pig spontaneously beating […] assessed as heart rat at 0.001 uM (RVb = 175 to 190 +/- 5 to 11 bpm); type: functional, Cavia porcellus
[11] = Cardioprotective effect in Langendorff perfused guinea pig spontaneously beating […] assessed as atrioventicular conduction time at 10 uM (RVb = 50 to 55 +/- 1 to 4 ms); type: functional; details: Cavia porcellus; summary of the method: as §2
[12] = Cardioprotective effect in Langendorff perfused guinea pig spontaneously beating […] assessed as duration of ventricular action potential at 10 uM (RVb = 140 to 161 +/- 2 to 8 ms); type: functional, Cavia porcellus, Cardiac ventricle; summary of the method: as §2
[13] = Cardioprotective effect in Langendorff perfused guinea pig spontaneously beating […] assessed as intraventicular conduction time at 10 uM (RVb = 19 to 24 +/- 1 to 2 ms); type: functional; details: Cavia porcellus; summary of the method: as §2
[14] = Cardioprotective effect in Langendorff perfused guinea pig spontaneously beating […] assessed as intraventicular conduction time at 0.001 uM (RVb = 19 to 24 +/- 1 to 2 ms); type: functional; details: Cavia porcellus; summary of the method: as §2
[15] = Cardioprotective effect in Langendorff perfused guinea pig spontaneously beating […] assessed as intraventicular conduction time at 0.01 uM (RVb = 19 to 24 +/- 1 to 2 ms); type: functional; details: Cavia porcellus; summary of the method: as §2
Heart [16] = test: Cardioprotective effect in Langendorff perfused guinea pig spontaneously beating […] assessed as heart rat at 0.1 uM (RVb = 175 to 190 +/- 5 to 11 bpm); type: functional, Cavia porcellus
[17] = Negative chronotropic activity against potassium-induced contraction in guinea pig left atrium assessed as decrease atrial rate at 10 uM relative to control; type: functional, Cavia porcellus, Cardiac atrium; parameters: scale not given: the % may be the effect or the level left
[18] = Cardioprotective effect in Langendorff perfused guinea pig spontaneously beating […] assessed as duration of ventricular action potential at 0.1 uM (RVb = 140 to 161 +/- 2 to 8 ms); type: functional, Cavia porcellus, Cardiac ventricle; summary of the method: as §2
[19] = Cardioprotective effect in Langendorff perfused guinea pig spontaneously beating […] assessed as duration of ventricular action potential at 1 uM (RVb = 140 to 161 +/- 2 to 8 ms); type: functional, Cavia porcellus, Cardiac ventricle; summary of the method: as §2
Heart [20] = test: Cardioprotective effect in Langendorff perfused guinea pig spontaneously beating […] assessed as heart rat at 1 uM (RVb = 175 to 190 +/- 5 to 11 bpm); type: functional, Cavia porcellus
[21] = Cardioprotective effect in Langendorff perfused guinea pig spontaneously beating […] assessed as atrioventicular conduction time at 1 uM (RVb = 50 to 55 +/- 1 to 4 ms); type: functional; details: Cavia porcellus; summary of the method: as §2
[22] = Cardioprotective effect in Langendorff perfused guinea pig spontaneously beating […] assessed as duration of ventricular action potential at 0.001 uM (RVb = 140 to 161 +/- 2 to 8 ms); type: functional, Cavia porcellus, Cardiac ventricle; summary of the method: as §2
[23] = Cardioprotective effect in Langendorff perfused guinea pig spontaneously beating […] assessed as intraventicular conduction time at 0.1 uM (RVb = 19 to 24 +/- 1 to 2 ms); type: functional; details: Cavia porcellus; summary of the method: as §2
[24] = Cardioprotective effect in Langendorff perfused guinea pig spontaneously beating […] assessed as atrioventicular conduction time at 0.001 uM (RVb = 50 to 55 +/- 1 to 4 ms); type: functional; details: Cavia porcellus; summary of the method: as §2
[25] = Negative inotropic activity against potassium-induced contraction in guinea pig left atrium assessed as decrease in developed tension at 10 uM relative to control; type: functional, Cavia porcellus, Cardiac atrium; parameters: scale not given: the % may be the effect or the level left
[26] = Antiarrhythmic activity in sinusoidal alternating current-induced guinea pig left atrium assessed as increase in current strength at which extra beats occur at 10 uM measured every 30 mins; type: functional, Cavia porcellus, Cardiac atrium; summary of the method: as §1
[27] = Cardioprotective effect in Langendorff perfused guinea pig spontaneously beating […] assessed as atrioventicular conduction time at 0.1 uM (RVb = 50 to 55 +/- 1 to 4 ms); type: functional; details: Cavia porcellus; summary of the method: as §2
[28] = Antiarrhythmic activity in sinusoidal alternating current-induced guinea pig left atrium assessed as increase in current strength at which extra beats occur measured every 30 mins; type: functional, tissue-based; details: Cavia porcellus, Cardiac atrium, 0.5 h; summary of the method: as §1
[29] = Cardioprotective effect in Langendorff perfused guinea pig spontaneously beating […] assessed as duration of ventricular action potential at 0.01 uM (RVb = 140 to 161 +/- 2 to 8 ms); type: functional, Cavia porcellus, Cardiac ventricle; summary of the method: as §2
[30] = Negative chronotropic activity against potassium-induced contraction in guinea pig left atrium assessed as decrease atrial rate at 100 uM relative to control; type: functional, Cavia porcellus, Cardiac atrium; parameters: scale not given: the % may be the effect or the level left
[31] = Negative inotropic activity against potassium-induced contraction in guinea pig left atrium assessed as decrease in developed tension at 0.1 uM relative to control; type: functional, Cavia porcellus, Cardiac atrium; parameters: scale not given: the % may be the effect or the level left

SMILES	Activity [2]	inhibition at 100 µM (Aorta)	AV conduction time [5]	Activity (Heart [6])	Activity (Heart [8])	intraventricular conduction time [9]	Activity (Heart [10])	AV conduction time [11]	Activity [12]	intraventricular conduction time [13]	intraventricular conduction time [14]	intraventricular conduction time [15]	Activity (Heart [16])	Activity [18]	Activity [19]	Activity (Heart [20])	AV conduction time [21]	Activity [22]	intraventricular conduction time [23]	AV conduction time [24]	also measured
O=C(C[C@@H]1CCCN2CCCC[C@H]12)Nc1c(Cl)cccc1Cl	32%	6%	–	–	–	–	–	–	–	–	–	–	–	–	–	–	–	–	–	–	EC50 [1]: 100 nM; Activity [3]: 15%
Cc1cc(C(=O)c2ccccc2)cc(C)c1NC(=O)C[C@@H]1CCCN2CCCC[C@H]12	–	–	–	–	–	–	–	–	–	–	–	–	–	–	–	–	–	–	–	–	Activity [4]: 70%
Cc1cccc(C)c1NCCSC[C@@H]1CCCN2CCCC[C@H]12	–	34%	55 ms	142 bpm	185 bpm	25 ms	186 bpm	60 ms	175 ms	26 ms	23 ms	23 ms	179 bpm	168 ms	170 ms	158 bpm	57 ms	160 ms	24 ms	55 ms	EC50 [7]: 8420 nM; Activity [17]: 62%; Activity [25]: 37%; Activity [26]: 129%; AV conduction time [27]: 55 ms; EC50 [28]: 310 nM; Activity [29]: 162 ms
Cc1cccc(C)c1NC(=O)CSC[C@@H]1CCCN2CCCC[C@H]12 [LUPINYLTHIOACETYLANILIDE]	67%	–	51 ms	156 bpm	175 bpm	24 ms	181 bpm	60 ms	168 ms	23 ms	22 ms	22 ms	171 bpm	157 ms	164 ms	166 bpm	55 ms	150 ms	24 ms	52 ms	Activity [30]: 30%; Activity [31]: 48%; AV conduction time [27]: 53 ms; EC50 [28]: 590 nM; Activity [29]: 155 ms
